Assay results reported in ChEMBL document CHEMBL3352644, “Selenadiazole derivatives as potent thioredoxin reductase inhibitors that enhance the radiosensitivity of cancer cells” (Eur J Med Chem, 2014).
≈ marks a conversion by molar mass, not a printed value. Calls of active or inactive are those of the source. No cut-off for these calls is given here.

Columns and labels:
A-375 [1] = experiment: Induction of apoptosis in human A375 cells assessed as accumulation at subG1 phase at 4 ug/mL incubated for 18 hrs by propidium iodide staining based flow cytometry (reference value: 1.8%); format: functional
Outline: (§1)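 A375 cells treated at 10 or 4 µg/ml for 6 h, given 0 or 8 Gy X-ray, then 12 h more. Trypsinized, washed in PBS, fixed overnight in ice-cold 75% ethanol at −20 °C. Stained with propidium iodide, 30 min at 37 °C in the dark; DNA content and sub-G1 population read by flow cytometry.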

[2] = molecular target: MAP kinase p38 (Homo sapiens) (UniProt O15264+Q15759+Q16539+P53778); experiment: Induction of p38 phosphorylation in human A375 cells at 4 ug/mL incubated for 6 hrs followed by irradiation with 8 Gy X-ray at 37 degC for 12 hrs by Western blotting method; format: cell-based; conditions: A-375
Outline: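 A375 cells given […] for 6 h, then 0 or 8 Gy X-ray at 1.5 Gy/min and 12 h further culture. Lysis in ice-cold RIPA, pH 7.4, with protease and phosphatase inhibitors; protein by BCA. […] protein per lane on SDS-PAGE, transferred to nitrocellulose. Blocked in 5% milk/TBST. Primary 1:1000, 10 h, 4 °C; HRP secondary 1:2000, 1.5 h.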

A-375 [3] = experiment: Induction of ROS generation in human A375 cells at 2 ug/mL incubated for 6 hrs followed by irradiation with 8 Gy X-ray at 37 degC for 12 hrs by DCF and DHE dye based fluorescence assay; format: functional, cell-based
Outline: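 A375 cells (4 × 10⁴/well) cultured 24 h, then treated 6 h at 8 or 16 µg/ml or at 2 or 4 µg/ml, and given 0 or 8 Gy X-ray. Loaded with H₂DCF or DHE for 30 min at 37 °C in the dark. Fluorescence read at 485/535 nm (DCF) or 480/610 nm (DHE); % of control.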

A-375 [4] = experiment: Induction of apoptosis in human A375 cells assessed as accumulation at subG1 phase at 4 ug/mL incubated for 6 hrs followed by irradiation with 8 Gy X-ray at 37 degC for 12 hrs by propidium iodide staining based flow cytometry (reference value: 2.3%); format: functional; outline: as §1
A-375 [5] = experiment: Cytotoxicity against human A375 cells incubated for 6 hrs followed by irradiation with 8 Gy X-ray at 37 degC for 12 hrs by MTT assay; format: functional, cell-based; conditions: A-375, light or radiation study
Outline: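 A375 cells (DMEM, 10% FBS, 37 °C, 5% CO2) seeded at 4 × 10⁴ cells/well and grown to 70–80% confluence. Treated with 0, 1, 2, 4, 8, 16 or 32 µg/ml for 6 h, then given 0 or 8 Gy X-ray (linear accelerator, 1.5 Gy/min), then 12 h more at 37 °C. MTT 4 h, formazan dissolved in DMSO, read at 570 nm; % of control; three repeats.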

A-375 [6] = experiment: Induction of cell cycle arrest in human A375 cells assessed as accumulation at G1/G0 phase at 4 ug/mL incubated for 6 hrs followed by irradiation with 8 Gy X-ray at 37 degC for 12 hrs by propidium iodide staining based flow cytometry (reference value: 44.9%); format: functional; outline: as §1
A-375 [7] = experiment: Induction of apoptosis in human A375 cells assessed as caspase 3 activation at 2 ug/mL incubated for 6 hrs followed by irradiation with 8 Gy X-ray at 37 degC for 12 hrs by Western blotting method; format: functional, cell-based
Outline: (§2)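 A375 cells treated with 2 µg/ml alone or with 8 Gy X-ray (6 h pretreatment, then 12 h; 18 h total). RIPA lysates (50 µg protein) run on SDS-PAGE and immunoblotted for caspases and PARP cleavage. Reprobed for β-actin as loading control.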

A-375 [8] = experiment: Induction of apoptosis in human A375 cells assessed as caspase 3 activation at 2 ug/mL incubated for 6 hrs followed by irradiation with 8 Gy X-ray at 37 degC for 12 hrs by fluorometric assay; format: functional, cell-based
Outline: (§3)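 Cells seeded at 1 × 10⁶ per 10 cm dish and treated with 2 µg/ml alone or with 8 Gy X-ray for 18 h total. RIPA lysates clarified by spinning at 12,000 rpm for 5 min; 80 µg protein given Ac-DEVD-AMC (caspase-3), Ac-IETD-AMC (caspase-8) or Ac-LEHD-AMC (caspase-9). Incubated 2 h at 37 °C in the dark; fluorescence at 380/440 nm.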

A-375 [9] = experiment: Induction of ROS generation in human A375 cells at 2 ug/mL […] by DCF and DHE dye based fluorescence assay; format: functional, cell-based
A-375 [10] = experiment: Induction of cell morphological changes in human A375 cells pre-treated with 20 uM p38 inhibitor […] for 1 hr followed by 8 ug/mL compound exposure for 18 hrs; format: functional, cell-based
A-375 [11] = experiment: Increase in Bid cleavage in human A375 cells at 4 ug/mL incubated for 18 hrs by Western blotting method; format: functional, cell-based
Outline: (§4)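 A375 cells pretreated 6 h with compound at 4 µg/ml, given 0 or 8 Gy X-ray, then incubated 12 h more. Lysed in RIPA buffer, pH 7.4, with protease and phosphatase inhibitors; 50 µg protein run on SDS-PAGE and blotted to nitrocellulose. Blocked in 5% milk; primary antibodies 1:1000, 10 h at 4 °C; HRP secondary 1:2000.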

A-375 [12] = experiment: Cytotoxicity against human A375 cells pre-treated with 20 uM p38 inhibitor […] for 1 hr followed by 8 ug/mL compound exposure for 18 hrs by MTT assay; format: functional, cell-based
Outline: (§5)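 A375 cells pretreated 1 h with 20 µM SP600125 (JNK) or SB203580 (p38), then exposed to compound at 8 µg/ml for 18 h. Viability by MTT (formazan in DMSO, 570 nm), expressed as % of control.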

A-375 [13] = experiment: Reduction in Trx expression in human A375 cells at 2 ug/mL after 18 hrs by Western blotting method; format: functional, cell-based
A-375 [14] = experiment: Cytotoxicity against human A375 cells pre-treated with 20 uM JNK inhibitor SP600125 for 1 hr followed by 8 ug/mL compound exposure for 18 hrs by MTT assay; format: functional, cell-based; outline: as §5
A-375 [15] = experiment: Induction of cell cycle arrest in human A375 cells assessed as accumulation at G1/G0 phase at 4 ug/mL incubated for 18 hrs by propidium iodide staining based flow cytometry (reference value: 48.9%); format: functional; outline: as §1
A-375 [16] = experiment: Increase in Bax expression in human A375 cells at 4 ug/mL incubated for 6 hrs followed by irradiation with 8 Gy X-ray at 37 degC for 12 hrs by Western blotting method; format: functional, cell-based; outline: as §4
A-375 [17] = experiment: Induction of apoptosis in human A375 cells assessed as caspase 8 activation at 2 ug/mL incubated for 6 hrs followed by irradiation with 8 Gy X-ray at 37 degC for 12 hrs by fluorometric assay; format: functional, cell-based; outline: as §3
A-375 [18] = experiment: Induction of apoptosis in human A375 cells assessed as caspase 9 activation at 2 ug/mL incubated for 18 hrs by Western blotting method; format: functional, cell-based; outline: as §2
A-375 [19] = experiment: Induction of ROS generation in human A375 cells at 4 ug/mL […] by DCF and DHE dye based fluorescence assay; format: functional, cell-based
A-375 [20] = experiment: Reduction in Trx expression in human A375 cells at 2 ug/mL incubated for 6 hrs followed by irradiation with 8 Gy X-ray at 37 degC for 12 hrs by Western blotting method; format: functional, cell-based

- Activity [2]: Active
Compound: COc1cc(-c2nc3cc(-c4ccc5n[se]nc5c4)ccc3[nH]2)cc(OC)c1OC
- Activity (A-375 [1]): 36.2%
- Activity (A-375 [3]): Active
- Activity (A-375 [4]): 57.1%
- IC50 (A-375 [5]): 2.2 µg/mL (≈ 4.73 µM)
- Activity (A-375 [6]): 47.3%
- Activity (A-375 [7]): Active
- Activity (A-375 [8]): Active
- Activity (A-375 [9]): Active
- Activity (A-375 [10]): inactive
- Activity (A-375 [11]): Active
- Activity (A-375 [12]): inactive
- Activity (A-375 [13]): Active
- Activity (A-375 [14]): Active
- Activity (A-375 [15]): 21.6%
- Activity (A-375 [16]): Active
- Activity (A-375 [17]): Active
- Activity (A-375 [18]): Active
- Activity (A-375 [19]): Active
- Activity (A-375 [20]): Active
